The inhibition is the drop in the measured response relative to a control, in per cent. The Tmax is the time at which the peak concentration occurs. As usually defined, the Cmax is the maximum level reached in the sampled fluid or tissue. As usually defined, the AUC(0-t) is the area under the concentration-time curve up to a stated or last time point. A word on the IC50: it is the concentration that inhibits the measured activity by half.

Data set [1] in a line: Anti-necroptotic activity in human I2.1 cells assessed as inhibition of TNFalpha-induced necroptosis by measuring necroptosis recovery at 10 nM preincubated for 1 hr followed by TNFalpha addition and measured after 24 hrs by CCK-8 assay relative to control. It is filed as functional. More on the design: scale not given: the % may be the effect or the level left. The settings on record: time 25 hrs. The gist of the method: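 Human I2.1 cells from ATCC, seeded at low density in growth medium and incubated overnight. Compound added first. After 1 h, stimulated with TNF-α 20 ng mL⁻¹ and incubated a further 24 h. Viability read by CCK-8. Recovery is mean ± SD of at least two assays.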
(In general: Formazan colour is commonly taken as a measure of viable cells.)

Data set [2] relates to Hepa 1-6. Description: Anti-necroptotic activity in mouse Hepa1-6 cells assessed as inhibition of TNFalpha/BV6/Z-VAD-induced necroptosis by measuring necroptosis recovery at 1 uM measured after 24 hrs by CCK-8 assay relative to control. It is filed as functional. Set-up: scale not given: the % may be the effect or the level left. The gist of the method:
(§1)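 Murine Hepa1-6 cells from ATCC, seeded at low density and incubated overnight. Z-VAD 10 μM added 1 h ahead. Necroptosis then induced with TNF-α 20 ng mL⁻¹ plus BV6 10 μM, together with compound, for 24 h. Viability read by CCK-8. Recovery is mean ± SD of at least two assays.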

For data set [3], the system named is Hepa 1-6. Description: Anti-necroptotic activity in mouse Hepa1-6 cells assessed as inhibition of TNFalpha/BV6/Z-VAD-induced necroptosis by measuring necroptosis recovery at 10 nM measured after 24 hrs by CCK-8 assay relative to control. It is filed as functional. More on the design: scale not given: the % may be the effect or the level left. The gist of the method: as §1

The target in data set [4] is T1, Receptor-interacting serine/threonine-protein kinase 1 (Homo sapiens) (UniProt Q13546).
T1 sequence (whole entry): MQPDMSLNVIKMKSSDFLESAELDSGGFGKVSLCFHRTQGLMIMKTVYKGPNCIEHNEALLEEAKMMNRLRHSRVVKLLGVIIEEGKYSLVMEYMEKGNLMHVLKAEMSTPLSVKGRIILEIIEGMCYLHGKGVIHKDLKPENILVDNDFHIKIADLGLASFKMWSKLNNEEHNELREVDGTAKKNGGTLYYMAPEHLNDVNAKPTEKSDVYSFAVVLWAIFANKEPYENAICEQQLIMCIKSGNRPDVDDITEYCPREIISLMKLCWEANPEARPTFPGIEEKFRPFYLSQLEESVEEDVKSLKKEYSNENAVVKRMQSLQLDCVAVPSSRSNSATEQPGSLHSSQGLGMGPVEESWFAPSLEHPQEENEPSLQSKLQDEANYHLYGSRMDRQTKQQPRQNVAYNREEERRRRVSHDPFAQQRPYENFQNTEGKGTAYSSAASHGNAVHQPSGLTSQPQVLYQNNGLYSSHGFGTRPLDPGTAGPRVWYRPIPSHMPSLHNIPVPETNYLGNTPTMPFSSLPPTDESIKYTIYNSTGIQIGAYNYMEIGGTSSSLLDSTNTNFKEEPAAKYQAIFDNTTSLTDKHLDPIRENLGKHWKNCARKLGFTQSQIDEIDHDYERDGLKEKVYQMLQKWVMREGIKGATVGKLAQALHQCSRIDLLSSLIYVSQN
Description: Inhibition of recombinant human N-terminal GST-tagged RIPK1 (1 to 327 residues) expressed in baculovirus infected Sf9 insect cells at 1 uM using myelin basic protein as substrate by ADP-glo assay relative to control. The gist of the method: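 RIPK1 kinase activity tested at 1 μM. Read-out is luminescence. Inhibition% = (DMSO-control specific signal − inhibitor specific signal)/DMSO-control specific signal × 100.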

Data set [5] has as its system Hepa 1-6. Description: Anti-necroptotic activity in mouse Hepa1-6 cells assessed as inhibition of TNFalpha/BV6/Z-VAD-induced necroptosis by measuring necroptosis recovery at 100 nM measured after 24 hrs by CCK-8 assay relative to control. Set-up: scale not given: the % may be the effect or the level left. Format: functional. The gist of the method: as §1
The nature of data set [6]: Elimination half-life in Sprague-Dawley rat at 3 mg/kg, po by LC-MS/MS analysis. The following applies: in vivo, read-out: beta t1/2 (converted). Format: ADME, organism-based. The gist of the method: (§2)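 Male Sprague Dawley rats, N = 3. Single oral dose of 3 mg kg⁻¹ in DMSO/0.5% HMPC (5/95, v/v). Blood taken at 0.25, 0.5, 1, 2, 4, 8 and 24 h. Serum drug levels measured by LC-MS/MS. Parameters reported as means.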

Data set [7] is described as follows: Tmax in Sprague-Dawley rat at 3 mg/kg, po by LC-MS/MS analysis. It is filed as ADME, organism-based. The following applies: in vivo. The gist of the method:
as §2

The nature of data set [8]: Cmax in Sprague-Dawley rat at 3 mg/kg, po by LC-MS/MS analysis. Format: ADME, organism-based. The settings on record: in vivo. The gist of the method:
as §2

The nature of data set [9]: AUClast in Sprague-Dawley rat at 3 mg/kg, po by LC-MS/MS analysis. Format: ADME, organism-based. The settings on record: in vivo. The gist of the method: as §2
The subject of data set [10] is HT-29. Description: Anti-necroptotic activity in human HT-29 cells assessed as inhibition of TNFalpha/Z-VAD-fmk/AT-406-induced necroptosis preincubated for 30 mins followed by TNFalpha/Z-VAD-fmk/AT-406 addition and measured after 16 to 20 hrs by CCK-8 assay. Format: functional, cell-based.

The structures appear in SMILES notation. Bounds are passed on as bounds.

`Cc1ccc(OCCCC(C)(C)O)cc1-c1ccnc(NC(=O)c2nc3n(n2)C(c2ccccc2F)CC3)c1` (stereo not given): the Activity in data set [1] is listed as 62.7%.

In the case of `CC(C)(O)CCCOc1ccc(Cl)c(-c2ccnc(NC(=O)c3nc4n(n3)C(c3ccccc3)CC4)c2)c1` (stereo not given), the Activity came out at 80.6% in data set [1] and 2.9% in data set [2].

For the molecule `Cc1ccc(OCCC2CCOCC2)cc1-c1ccnc(NC(=O)c2nc3n(n2)[C@H](c2ccccc2)C[C@@H]3F)c1`, the Activity in data set [1] was determined as 70.5%; in data set [3], 111.4%. In addition, the inhibition in data set [4] was found to be 78.8%.

In the case of `Cc1ccc(OCCCC(C)(C)O)cc1-c1cnnc(NC(=O)c2nc3n(n2)C(c2ccccc2)CC3)c1` (stereo not given), the Activity in data set [1] stood at 53.6%.

Take `Cc1ccc(OCCCC(C)(C)O)cc1-c1cc(NC(=O)c2nc3n(n2)C(c2ccccc2)CC3)ncc1C` (stereo not given): the Activity in data set [1] is 72.7%.

Take `Cc1ccc(OCCCC(C)(C)O)cc1-c1ccnc(NC(=O)c2nc3n(n2)[C@H](c2ccccc2)C[C@H]3F)c1` (relative stereo): the Activity in data set [1] is recorded as 98.9%; in data set [2], 104.2%; in data set [5], 41.3%; in [3], 6.3%.

Turning to `Cc1ccc(OCCC2CCOCC2)cc1-c1ccnc(NC(=O)c2nc3n(n2)[C@@H](c2ccccc2)C[C@H]3F)c1`, the inhibition in data set [4] was below 0%.

For `Cc1ccc(OCC(C)(C)O)cc1-c1ccnc(NC(=O)c2nc3n(n2)C(c2ccccc2)CC3)c1` (stereo not given), the Activity was determined as 98.2% in [1], 94.1% in data set [2], 10.9% in data set [5] and 3.8% in data set [3].

With `Cc1ccc(OCCCC(C)(C)O)cc1-c1cc(NC(=O)c2nc3n(n2)C(c2ccccc2)CC3)ncc1Cl` (stereo not given), in data set [1], the Activity is given as 56.2%.

As for `Cc1ccc(OCCCC(C)(C)O)cc1-c1ccnc(NC(=O)c2nc3n(n2)C(C2CCCCC2)CC3)c1` (stereo not given), the Activity in data set [1] was 61.2%.

With `Cc1ccc(OCCCC(C)(C)O)cc1-c1cc(NC(=O)c2nc3n(n2)C(c2ccccc2)CC3)ncc1F` (stereo not given), the Activity in data set [1] is listed as 58.1%.

Turning to `Cc1ccc(OCCC2CCOCC2)cc1-c1ccnc(NC(=O)c2nc3n(n2)C(c2ccccc2)CC3)c1` (stereo not given), the Activity in [1] is 91.9%; in [2], 96.6%; in data set [5], 10.7%; in data set [3], 3.7%.

With `Cc1ccc(OCCCC#N)cc1-c1ccnc(NC(=O)c2nc3n(n2)C(c2ccccc2)CC3)c1` (stereo not given), the Activity in data set [1] came to 35.8%.

Turning to `Cc1ccc(OCCN2CCOCC2)cc1-c1ccnc(NC(=O)c2nc3n(n2)[C@H](c2ccccc2)C[C@@H]3F)c1`, the Activity in [1] is recorded as 97.9%; in data set [3], 102.4%. In [4], the inhibition stood at 79.1%. Besides, the half-life in data set [6] is 1.91 h. The Tmax in data set [7] was 0.67 h. In [8], this molecule registered a Cmax of 8.9 ng/mL. The molecule also yielded an AUC(0-t) in data set [9] of 15.2 ng·h/mL.

`COc1ccc(C)c(-c2ccnc(NC(=O)c3nc4n(n3)C(c3ccccc3)CC4)c2)c1` (stereo not given): the Activity in [1] came out at 73.7%.

With `Cc1ccc(OCCN2CCOCC2)cc1-c1ccnc(NC(=O)c2nc3n(n2)[C@@H](c2ccccc2)C[C@H]3F)c1`, the inhibition in data set [4] is below 0%.

In the case of `Cc1ccc(OCCCC(C)(C)O)cc1-c1ccnc(NC(=O)c2nc3n(n2)C(C2CCCC2)CC3)c1` (stereo not given), in data set [1], the Activity came to 73.2%.

`Cc1ccc(OCCCC(C)(C)O)cc1-c1ccnc(NC(=O)c2nc(Cc3ccccc3)n[nH]2)c1`: the IC50 in [10] is below 100 nM. Moreover, the Activity in data set [1] was 90%; in data set [2] it was below 0%.

As to `CC(C)(O)CCCOc1cccc(-c2ccnc(NC(=O)c3nc4n(n3)C(c3ccccc3)CC4)c2)c1` (stereo not given), the Activity in data set [1] came out at 86.1%; in data set [2], 2.2%.

`Cc1ccc(OCCCC(C)(C)O)cc1-c1ccnc(NC(=O)c2nc3n(n2)C(c2ccc(F)cc2)CC3)c1` (stereo not given): in data set [1], the Activity is 60.1%.

Turning to `Cc1ccc(OCCCC(C)(C)O)cc1-c1ccnc(NC(=O)c2nc3n(n2)C(c2cccc(F)c2)CC3)c1` (stereo not given), in data set [1], the Activity amounted to 58.1%.

`Cc1ccc(OCCCC(C)(C)O)cc1-c1ccnc(NC(=O)c2nc3n(n2)C(c2ccccc2)CC3)c1` (stereo not given): the Activity worked out at 81.2% in data set [1], 86.6% in data set [2], 26.1% in data set [5] and 5.5% in data set [3].

With `Cc1ccc(OCCCC(C)(C)O)cc1-c1ccnc(NC(=O)c2nc3n(n2)[C@@H](c2ccccc2)C[C@H]3F)c1` (relative stereo), the Activity in data set [1] is 80.6%; in data set [2] it was 110%; in data set [5], 107.6%; in [3], 100.5%.

The values above are taken from ChEMBL document CHEMBL5579858, “Design, synthesis, and structure-activity relationship studies of 6,7-dihydro-5H-pyrrolo[1,2-b][1,2,4]triazole derivatives as necroptosis inhibitors” (RSC Med Chem, 2024).
